The full list was thinned out, with hits kept by preference.
IDH1 mut inh: inhibitors of human IDH1 R132H; hit rate 0.18% among 70,000; O75874; IDH1 R132H reductase, diaphorase/resazurin fluorescence, 60 min; inhibition, % at 10 µM; in the data active means inhibition above about 34%; inconclusive means no clear call, values can overlap the other calls; inactive means below about 11%
Target sequence (O75874 whole entry R132H): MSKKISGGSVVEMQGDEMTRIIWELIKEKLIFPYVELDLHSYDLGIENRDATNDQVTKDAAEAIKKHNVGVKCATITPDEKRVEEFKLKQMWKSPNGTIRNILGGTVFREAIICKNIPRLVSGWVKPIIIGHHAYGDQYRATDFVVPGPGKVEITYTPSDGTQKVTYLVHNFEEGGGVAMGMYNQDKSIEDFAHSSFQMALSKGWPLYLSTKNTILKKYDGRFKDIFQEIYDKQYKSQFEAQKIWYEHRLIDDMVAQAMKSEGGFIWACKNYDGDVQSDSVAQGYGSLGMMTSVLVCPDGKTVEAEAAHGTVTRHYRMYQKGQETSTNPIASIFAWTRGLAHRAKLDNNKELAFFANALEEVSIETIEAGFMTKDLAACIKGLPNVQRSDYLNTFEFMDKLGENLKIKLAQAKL
T cruzi growth-1: inhibitors of T. cruzi proliferation. inhibition, % at 8.34 µM. hit rate 5.9% among 77,000. T. cruzi beta-gal in NIH3T3, GalScreen luminescence, 90 h;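 active means mean inhibition above about 93%, with at least 55% of replicates each passing it, limit read from the data, passing the limit was not always enough; inconclusive means only one of those two conditions holds; inactive means neither condition holds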
GASC1 inh: blocks human GASC-1 (KDM4C) demethylase activity. inhibition, % at 12.5 µM. AID 720574. GST-KDM4C 2-372, H3K9me3 peptide, LANCE TR-FRET. hit rate 0.15% among 96,000. Q9H3R0;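 active means mean replicate inhibition above about 25%, with at least 55% of replicates also reaching it, limit read from the data, passing the limit was not always enough; inconclusive means only one of those two conditions met; inactive means neither condition met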
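Test system: N-terminal GST-fused human GASC-1 (KDM4C) fragment, residues 2-372; quantity: GASC-1 enzyme at 10 nM final in reaction; dosing: single dose; schedule: 30 min demethylation and 1 h detection at room temperature; signal: LANCE TR-FRET, excitation 340 nm, emissions 618 and 671 nm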
T cruzi growth-2: inhibitors of T. cruzi proliferation. shares compounds with T cruzi growth-1. T. cruzi beta-gal in NIH3T3, GalScreen luminescence, 90 h. inhibition, % at 8.35 µM. hit rate 72% among 5,600;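 active means mean replicate inhibition above about 95% and at least 55% of replicates individually reaching it, limit read from the data; inconclusive means only one of the two criteria is met; inactive means neither criterion is met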
T cruzi growth-3: inhibitors of T. cruzi proliferation | shares compounds with T cruzi growth-1 | T. cruzi beta-gal in NIH3T3, GalScreen luminescence, 90 h | inhibition, % at 2.09 µM | hit rate 21% among 5,600 | AID 651740;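 active means mean inhibition above about 95%, with at least 55% of replicates also reaching it, limit read from the data; inconclusive means meets just one of the two conditions; inactive means meets neither condition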
3T3 cytotox: cytotoxicity in mouse NIH/3T3 fibroblasts; cytotoxicity (signal decrease), % at 8.35 µM; hit rate 14% among 5,600; shares compounds with T cruzi growth-1; AID 651742; NIH/3T3 viability, CellTiter-Glo ATP luminescence, 90 h;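 active means mean signal decrease across replicates above about 35% based on untreated-well scatter, with enough replicates individually passing, limit read from the data; inconclusive means no rule stated though some were filed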
NIH3T3 tox 2: kills mouse NIH/3T3 fibroblasts; AID 651744; NIH/3T3 viability, CellTiter-Glo ATP luminescence, 90 h; hit rate 56% among 5,600; shares compounds with T cruzi growth-1; inhibition, % at 24.9 µM;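 active means mean loss of cell viability signal at or above a set limit, and enough replicates individually reaching it; inconclusive means meets only the mean limit or only the replicate share; inactive means meets neither condition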
Hits are given with their value; 0 = inactive; ? = inconclusive; - = not tested or not shown.

SMILES	IDH1 mut inh	T cruzi growth-1	GASC1 inh	T cruzi growth-2	T cruzi growth-3	3T3 cytotox	NIH3T3 tox 2
CCOc1ccc(NC(=O)C(C)Sc2nc3ccccc3s2)cc1 (centres undefined)	0	-	-	-	-	-	-
N#C[C@H]1[C@H](c2ccccc2C2=CCCCC2)[C@H](CO)N1S(=O)(=O)c1ccccc1	-	-	0	-	-	-	-
CCC(=O)N1CCCCN2[C@H](CO)[C@H](c3ccc(/C=C/c4ccccc4)cc3)[C@@H]2C1	-	113	0	108	0	48	45
Cc1ccccc1OCC(=O)Nc1cccc(Oc2ccc3c(c2)C(=O)NC3=O)c1	0	-	-	-	-	-	-
Cc1c(Cl)cccc1NC(=O)CSc1nnc(-c2cccs2)n1C	0	-	-	-	-	-	-
O=C(C[C@@H]1CC[C@@H]2[C@H](COC[C@@H](O)CN2Cc2ccc3c(c2)OCO3)O1)N1CCOCC1	-	0	0	-	-	-	-
CC1C=NC(S(=O)(=O)N2CC[C@@H]3[C@@H](CO)N(C)c4ccc(-c5ccc(F)cc5)cc4[C@@H]32)=N1 (some centres undefined)	-	0	0	-	-	-	-
COc1ccc(S(=O)(=O)Nc2ccc3c(c2)C(=O)N([C@@H](C)CO)C[C@H](C)[C@H](CN(C)C(=O)NC(C)C)O3)cc1	0	109	0	0	0	0	0
CCn1c2ccccc2c2cc(NC(=O)CCCN3C(=O)c4ccccc4C3=O)ccc21	0	-	-	-	-	-	-
CN1C(=O)c2cc(NC(=O)C3CCCC3)ccc2OC[C@@H]2O[C@H](CC(=O)O)CC[C@@H]21	-	0	0	-	-	-	-
CN1c2ccc(C3=CCCCC3)cc2[C@H]2[C@H](CCN2C(=O)C2CCC2)[C@@H]1CO	-	-	0	-	-	-	-
COc1ccc(NC(=O)CSc2nnc(C)n2-c2ccc(C)c(C)c2)cc1	0	-	-	-	-	-	-
O=C(C[C@@H]1C[C@@H]2c3cc(NC(=O)Nc4ccccc4F)ccc3O[C@@H]2[C@H](CO)O1)NC1CCCCC1	0	0	0	-	-	-	-
COc1ccccc1-c1ccc([C@H]2[C@H](CO)N3CCCCN(Cc4ccncc4)C[C@@H]23)cc1	-	0	0	-	-	-	-
C[C@@H]1CN([C@H](C)CO)C(=O)c2cc(NC(=O)C3CCCCC3)ccc2O[C@@H](C)CCCCO[C@H]1CN(C)C(=O)NC1CCCCC1	-	114	0	98	0	0	0
C[C@@H]1CN([C@@H](C)CO)C(=O)c2cc(NC(=O)Nc3ccc(C(F)(F)F)cc3)ccc2O[C@@H](C)CCCCO[C@@H]1CN(C)C(=O)Nc1ccc2c(c1)OCO2	0	-	0	-	-	-	-
C[C@@H]1CN([C@@H](C)CO)S(=O)(=O)c2ccc(C3=CCCCC3)cc2O[C@H]1CN(C)C(=O)C1CCC1	-	0	0	-	-	-	-
CCSc1n[nH]c(-c2c(Cl)c(CC)nn2C)n1	0	-	-	-	-	-	-
COc1cccc(S(=O)(=O)N2CCCCN3[C@H](C2)[C@@H](c2ccc(C#CC4CC4)cc2)[C@@H]3CO)c1	-	121	0	0	0	0	?
CO[C@H]1CN(C)C(=O)c2ccc(NC(=O)C3CC3)cc2OC[C@@H](C)N(Cc2nccs2)C[C@H]1C	0	0	0	-	-	-	-
CCCC#Cc1ccc2c(c1)O[C@@H](CN(C)S(=O)(=O)c1cccc(F)c1)[C@@H](C)CN([C@H](C)CO)S2(=O)=O	0	124	0	104	0	0	0
COc1ccccc1Nc1ncnc2c1cnn2Cc1ccccc1	0	-	-	-	-	-	-
O=C([C@H]1[C@H](CO)[C@H]2Cn3c(cccc3=O)[C@@H]1N2CC1CCCC1)N1CCCCC1	-	0	0	-	-	-	-
CCC(=O)N(C)C[C@H]1Oc2cc(C#CCC(C)C)ccc2S(=O)(=O)N([C@@H](C)CO)C[C@@H]1C	0	0	0	-	-	-	-
CN(C)CC(=O)N1[C@H](C(=O)NC2CCCC2)[C@@H](CO)[C@@H]2Cn3c(ccc(-c4ccc(F)cc4)c3=O)[C@@H]21	-	105	0	0	0	0	0
SMILES	IDH1 mut inh	T cruzi growth-1	GASC1 inh	T cruzi growth-2	T cruzi growth-3	3T3 cytotox	NIH3T3 tox 2
C[C@@H]1CN([C@H](C)CO)S(=O)(=O)c2ccc(/C=C/c3ccccc3)cc2O[C@H]1CN(C)C	0	0	0	-	-	-	-
C[C@@H]1CN([C@@H](C)CO)C(=O)c2cc(NS(C)(=O)=O)ccc2O[C@@H](C)CCCCO[C@H]1CN(C)S(=O)(=O)c1cn(C)cn1	0	107	0	99	0	0	0
CC(C)NC(=O)N(C)C[C@@H]1Oc2cc(-c3cncnc3)ccc2S(=O)(=O)N([C@@H](C)CO)C[C@@H]1C	0	0	0	-	-	-	-
C[C@H](CO)N1C[C@H](C)[C@H](CN(C)Cc2ccc(C(F)(F)F)cc2)Oc2c(NC(=O)Nc3cccc4ccccc34)cccc2C1=O	-	111.0	0	102.8	0	0	29.9
COc1ccccc1S(=O)(=O)N(C)C[C@H]1Oc2cc(Br)ccc2S(=O)(=O)N([C@@H](C)CO)C[C@H]1C	-	-	0	-	-	-	-
N#C[C@@H]1[C@@H](c2ccc(-c3ccccc3)cc2)[C@@H](CO)N1C(=O)Cc1ccncc1	0	0	0	-	-	-	-
O=C1c2oc3ccccc3c(=O)c2C(c2cccc(Oc3ccccc3)c2)N1CCCO (centres undefined)	0	-	-	-	-	-	-
C[C@@H](O)C#Cc1ccc([C@@H]2[C@@H](CO)N3CCCCN(S(=O)(=O)c4ccccc4)C[C@@H]23)cc1	-	117	0	0	0	0	26
C[C@H](O)C#Cc1ccc2c(c1)O[C@H](CN(C)Cc1ccncc1)[C@@H](C)CN([C@@H](C)CO)S2(=O)=O	-	0	0	-	-	-	-
C[C@H](CO)N1C[C@H](C)[C@@H](CN(C)C(=O)Nc2ccc(C(F)(F)F)cc2)Oc2c(NC(=O)C3CCOCC3)cccc2C1=O	0	0	0	-	-	-	-
C[C@@H]1CN([C@@H](C)CO)S(=O)(=O)c2ccc(C3=CCCC3)cc2O[C@@H]1CN(C)S(=O)(=O)c1ccc(F)cc1	0	119.5	0	106.2	0	0	30.5
O=C(CSc1nnc(-c2ccc(Cl)cc2)n1-c1ccc(F)cc1)N1CCOCC1	0	-	-	-	-	-	-
CC(C)NC(=O)Nc1ccc2c(c1)C(=O)N([C@H](C)CO)C[C@@H](C)[C@@H](CN(C)Cc1ccccc1)OCCCC[C@@H](C)O2	0	0	0	-	-	-	-
COc1ccc2c3c(n(C)c2c1)[C@@H](CO)N(C(=O)Cc1ccccn1)CC31CCN(Cc2ccccn2)CC1	-	-	0	-	-	-	-
Cc1ccc(S(=O)(=O)N(C)C[C@H]2OCCCC[C@H](C)Oc3ccc(NS(=O)(=O)c4ccc(F)cc4)cc3C(=O)N([C@H](C)CO)C[C@H]2C)cc1	-	116.2	0	98.5	0	0	39.6
COc1ccc(-c2cnc3c(c2)C(=O)N([C@H](C)CO)C[C@@H](C)[C@H](CN(C)S(=O)(=O)c2ccc(OC)cc2)O3)cc1	0	0	0	-	-	-	-
COC(=O)c1ccsc1NC(=O)c1ccsc1NC(=O)c1cccnc1	0	-	-	-	-	-	-
